For assay [1], the system named is MCF7. The assay is described as follows: Inhibition of microtubule (unknown origin) dynamics in GFP-tubulin transfected human MCF7 cells assessed as decrease in microtubule catastrophe frequency at 15 nM by confocal laser scanning microscopy relative to control. It is filed as cell-based. In outline:
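EGFP-tubulin transfected MCF-7 cells were treated with vehicle or 15 nM, and individual microtubules were tracked by confocal laser scanning microscopy, 20 microtubules per condition. Life-history parameters were derived as previously described. Significance was tested by one-way ANOVA.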

The target in assay [2] is T1, Tubulin (Homo sapiens) (UniProt P68371+Q9H4B7+P0DPH7+P68366+Q13509+Q71U36+P04350+Q3ZCM7+P07437+P68363+Q9BQE3+Q6PEY2+Q13885+Q9BVA1+Q9BUF5). As to the kind of experiment: Binding affinity to tubulin (unknown origin) after 15 mins by fluorescence spectrophotometry. It counts as protein-complex assay. The gist of the method:
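Goat brain tubulin (2 μM) was incubated with ligand (5–100 μM) in 25 mM Pipes pH 6.8 for 15 min at 25 °C, read with excitation 295 nm and emission 336 nm in a 0.3 cm cell. No inner-filter correction was applied. ΔF was fitted to a quadratic binding equation to give Kd. Value is the average of five independent experiments.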

Assay [3] deals with HeLa. The assay is described as follows: Inhibition of microtubule-kinetochore attachment in human HeLa cells assessed as BubR1 accumulation at kinetochoric region at 15 to 45 nM after 24 hrs by Hoechst 33258 dye-based Hec1 staining assay. It is filed as cell-based.
Assay [4] deals with Tubulin (Capra hircus). As to the kind of experiment: Inhibition of goat brain microtubule GTPase activity using GTP as substrate assessed as reduction of inorganic phosphate release at 5 uM incubated for 10 mins prior to substrate addition measured after 10 mins by ammonium molybdate malachite green assay relative to control.
The next assay deals with MDA-MB-231. The assay is described as follows: Cytotoxicity against human MDA-MB-231 cells after 24 to 48 hrs by trypan blue assay. It is filed as functional, cell-based. In outline: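 Cells were seeded at 1 × 10^5 cells/mL, grown 24 h at 37 °C in 5% CO2, then given vehicle (0.1% DMSO) or 1–80 nM for a further 24 or 48 h. Attached plus floating cells were counted after trypan blue staining. Percent inhibition was plotted against concentration to give IC50. Average of three independent experiments.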

Assay [5] is filed under the species Homo sapiens. As to the kind of experiment: Inhibition of microtubule (unknown origin) GTPase activity using GTP as substrate assessed as reduction of inorganic phosphate release at 20 uM incubated for 10 mins prior to substrate addition measured after 10 mins by ammonium molybdate malachite green assay relative to control. The gist of the method: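 GTP (1 mM) was added and the mixture polymerized at 37 °C for 10 min. Reactions were stopped with perchloric acid, and released phosphate was measured by ammonium molybdate–malachite green.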

The test system of assay [6] is MCF7. As to the kind of experiment: Inhibition of microtubule (unknown origin) dynamics in GFP-tubulin transfected human MCF7 cells assessed as microtubule growth time at 15 nM by confocal laser scanning microscopy (reference value: 0.9 +/- 0.1 min). It is filed as cell-based. In outline: (§1)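 EGFP-tubulin-transfected MCF-7 cells grown in EMEM with 10% FBS at 37 °C in 5% CO2, exposed to 15 nM compound (DMSO vehicle) or vehicle. Individual microtubules were followed by time-lapse confocal laser scanning microscopy and life-history traces were recorded. Kinetic parameters were derived from these traces, 20 microtubules per condition. Significance was tested by one-way ANOVA.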

The subject of assay [7] is HeLa. As to the kind of experiment: Antiproliferative activity against human HeLa cells assessed as median dose after 24 hrs. It counts as functional. The gist of the method:
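HeLa cells treated for 24 h with each agent alone and in combinations. The median dose (Dm) was taken from the median dose plot, and combination index was computed as CI = (D)1/(Dx)1 + (D)2/(Dx)2.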

Assay [8] relates to HeLa. The assay is described as follows: Induction of apoptosis in human HeLa cells assessed as mid apoptotic cells at 7 to 15 nM after 24 hrs by annexin V/propidium iodide staining-based FACS flow cytometry. It is filed as functional, cell-based. The gist of the method:
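HeLa cells were grown with vehicle (0.1% DMSO) or 7, 15 and 30 nM for 24 h and stained with an annexin V/propidium iodide kit. Stage was scored as annexin V-positive with weak PI (early/mid) or positive for both (late).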
In general terms: In flow cytometry, cells or beads pass a laser one at a time.

In assay [9] the test system is HeLa. The assay is described as follows: Antimitotic activity in human HeLa cells assessed as increase in phosphohistone H3 (Ser10) positive cell population after 24 hrs by fluorescence microscopic analysis. It is filed as functional, cell-based.
The species entered for assay [10] is Homo sapiens. As to the kind of experiment: Inhibition of microtubule (unknown origin) assembly at 1 uM incubated for 15 mins prior to GTP addition measured for 30 mins by 90 degree light scattering-based fluorescence spectrophotometric method. The gist of the method: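 MAP-rich tubulin (1 mg/mL) was preincubated with 1, 3, 5 or 10 μM in PEM buffer (25 mM Pipes pH 6.8, 3 mM MgCl2, 1 mM EGTA) for 15 min on ice. GTP (1 mM) was then added and assembly monitored by 90° light scattering at 400 nm for 30 min at 37 °C.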

In assay [11] the target is T1, Tubulin (Homo sapiens). As to the kind of experiment: Induction of tubulin (unknown origin) dimer aggregation at 10 uM after 20 mins by transmission electron microscopy. It is filed as protein-complex assay. The gist of the method:
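Goat brain tubulin (10 μM) was preincubated with 5 or 10 μM on ice for 20 min, then polymerized with 1 mM GTP at 37 °C in glutamate assembly buffer. Polymers were fixed in 0.5% glutaraldehyde, negatively stained with 2% uranyl acetate, and imaged by transmission EM.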

In assay [12] the test system is HeLa. As to the kind of experiment: Inhibition of microtubule-kinetochore attachment in human HeLa cells assessed as Mad2 accumulation at kinetochoric region at 15 to 45 nM after 24 hrs by Hoechst 33258 dye-based Hec1 staining assay. It counts as cell-based.
The test system of assay [13] is HeLa. As to the kind of experiment: Inhibition of mitosis in human HeLa cells assessed as mitotic index ratio at 30 nM after 24 hrs by Hoechst 33258 DNA staining assay (reference value: 3.2). It is filed as functional. In outline:
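HeLa cells were treated with vehicle or 7, 15 or 30 nM compound for 24 or 48 h. DNA was stained with Hoechst 33258, and mitotic cells were counted by fluorescence microscopy to give the mitotic index, compared against vehicle-treated cells.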

For assay [14], the system named is HeLa. The assay is described as follows: Cell cycle arrest in human HeLa cells assessed as accumulation at G2/M phase at 30 nM after 24 hrs by propidium iodide staining-based flow cytometry (reference value: 4%). It is filed as functional.
Assay [15] relates to MCF7. The assay is described as follows: Inhibition of microtubule (unknown origin) dynamics in GFP-tubulin transfected human MCF7 cells assessed as microtubule rescue events at 15 nM by confocal laser scanning microscopy (reference value: 10 +/- 2 events/min). It is filed as cell-based. In outline: as §1
Assay [16] concerns HeLa. The assay is described as follows: Inhibition of microtubule-kinetochore tension in human HeLa cells assessed as Mad2 accumulation at kinetochoric region at 15 to 45 nM after 24 hrs by Hoechst 33258 dye-based Hec1 staining assay. It is filed as cell-based.
Assay [17] deals with HeLa. As to the kind of experiment: Induction of mitotic microtubule depolymerization in human HeLa cells assessed as multipolar spindle formation at 30 nM after 24 hrs by Hoechst 33258 dye-based fluorescence microscopy. It counts as cell-based.
Assay [18] has as its system Tubulin (Capra hircus). As to the kind of experiment: Inhibition of goat brain microtubule GTPase activity using GTP as substrate assessed as reduction of inorganic phosphate release at 2 uM incubated for 10 mins prior to substrate addition measured after 10 mins by ammonium molybdate malachite green assay relative to control.
Assay [19] has as its system HeLa. As to the kind of experiment: Induction of apoptosis in human HeLa cells assessed as genomic DNA fragmentation at 7 to 30 nM after 40 hrs by ethidium bromide staining-based electrophoresis. It counts as functional, cell-based.

pIC50: −log10 of the molar value. Activity calls are given as the source filed them. The calls are words filed in the database; no cut-off is given here.

Usually inhibition stands for how much of the control response was suppressed. By pIC50 is commonly meant the negative decadic logarithm of the IC50, by convention in mol/L. Lower therefore signals a large IC50.

With `CC[C@H](C)[C@@H]([C@@H](CC(=O)NC[C@H]1O[C@H](C(=O)NCCc2ccccc2)[C@@H](OC)[C@@H]1OC)OC)N(C)C(=O)[C@@H](NC(=O)[C@@H](NC)C(C)C)C(C)C`, the inhibition stood at 32% in the assay with MCF7 [1]; 42% in the assay with Tubulin (Capra hircus) [4]; 54% in the assay listed under Homo sapiens [5]; 13% in the assay listed under Homo sapiens [10]; 17% with Tubulin (Capra hircus) [18]. Further, the Activity entry on Tubulin (Homo sapiens) [2] was “Dose-dependent effect”; with HeLa [7], 8.9 nM; in the assay with HeLa [9] it was “Dose-dependent effect”; with HeLa [14], 9%; with MCF7 [15] it was 12 min⁻¹. In addition, the result in the assay on HeLa [3], in the assay with HeLa [8], on Tubulin (Homo sapiens) [11], with HeLa [12], in the assay on HeLa [16] and in the assay with HeLa [17] was Active. Besides, in the assay with HeLa [19], the result was Active. Moreover, the pIC50 with MDA-MB-231 is 7.89. Besides, the TIME with MCF7 [6] is 0.00833 h. In addition, the Ratio with HeLa [13] turned out to be 12.

The record behind these values is ChEMBL document CHEMBL2331364, “A synthetic dolastatin 10 analogue suppresses microtubule dynamics, inhibits cell proliferation, and induces apoptotic cell death” (J Med Chem, 2013).
